Eleven molecules from ChEMBL document CHEMBL1127834, “Naphthalenic lignan lactones as selective, nonredox 5-lipoxygenase inhibitors. Synthesis and biological activity of (methoxyalkyl)thiazole and methoxytetrahydropyran hybrids” (J Med Chem, 1994) can be followed below.

For one data set, the system named is Monkey. Description: Inhibition of antigen-induced bronchoconstriction in allergic squirrel monkeys at 0.3 mg/kg. Format: functional. As to conditions: in Saimiri. The procedure, abridged: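 Allergic squirrel monkeys dosed orally at 0.3 mg/kg 4 h before aerosol challenge with Ascaris antigen. Read-outs were the increase in airway resistance (RL) and the decrease in dynamic compliance (Cdyn).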

Data set [1] is filed under the species Rattus norvegicus. Description: Dose-dependent inhibition of LTB4 by the compound after 3h of oral pretreatment in rat pleural. It counts as functional.
In data set [2] the target is T1, Polyunsaturated fatty acid 5-lipoxygenase (Homo sapiens, UniProt P09917).
T1 sequence (P09917 whole entry): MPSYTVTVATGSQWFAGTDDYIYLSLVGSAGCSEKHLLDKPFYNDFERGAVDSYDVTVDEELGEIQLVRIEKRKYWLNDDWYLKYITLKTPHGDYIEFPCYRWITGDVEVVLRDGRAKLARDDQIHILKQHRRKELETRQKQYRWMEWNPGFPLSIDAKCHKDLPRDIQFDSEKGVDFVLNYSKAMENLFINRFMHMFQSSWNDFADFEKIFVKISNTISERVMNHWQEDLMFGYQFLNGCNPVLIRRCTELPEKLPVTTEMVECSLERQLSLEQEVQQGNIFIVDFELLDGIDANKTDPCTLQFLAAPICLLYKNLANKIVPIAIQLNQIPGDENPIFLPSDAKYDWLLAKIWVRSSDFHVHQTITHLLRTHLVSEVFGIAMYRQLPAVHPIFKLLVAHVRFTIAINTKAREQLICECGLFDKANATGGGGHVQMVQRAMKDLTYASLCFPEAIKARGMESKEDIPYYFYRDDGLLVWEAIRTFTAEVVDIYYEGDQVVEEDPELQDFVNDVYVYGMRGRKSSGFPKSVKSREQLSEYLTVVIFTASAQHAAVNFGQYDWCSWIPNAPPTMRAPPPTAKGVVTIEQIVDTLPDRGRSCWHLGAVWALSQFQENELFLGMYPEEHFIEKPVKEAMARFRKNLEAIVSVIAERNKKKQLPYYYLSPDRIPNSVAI
As to the kind of experiment: In vitro potency against human 5-Lipoxygenase. The procedure, abridged: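 Soluble cell-free fraction of Sf9 cells expressing recombinant human 5-LO (10 μg protein/mL). Conjugated diene formation followed at A234. Inhibitors added from 500-fold DMSO stocks.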

Data set [3] is filed under the species Homo sapiens. Description: In vitro inhibition of LTB4 formation in human peripheral blood polymorphonuclear leukocytes (HPMN). It counts as functional.
The species entered for data set [4] is Homo sapiens. As to the kind of experiment: In vitro inhibition of LTB4 formation in human whole blood(HWB). Format: functional.
The species entered for data set [5] is Rattus norvegicus. Description: Dose-dependent inhibition of LTB4 by the compound after 2 hr of oral pretreatment in rat pleural. It counts as functional.
A short description of data set [6]: Cmax value of compound was determined after 1 hr. Format: ADME, organism-based. Particulars: in vivo. The procedure, abridged:
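Male Sprague-Dawley rats (2), starved overnight, dosed orally at 50 mg/kg as a solution in 0.5% methocel. Jugular vein blood sampled at 0, 0.5, 1, 2, 4, 6 and 8 h. Plasma proteins precipitated with an equal volume of acetonitrile. Supernatant analysed by reversed-phase HPLC for the lactone.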

One may read the inhibition in vivo as the percentage by which the read-out fell short of the control. As a reminder, the ED50 is the midpoint of the dose-response relation. `COC1(c2cccc(COc3ccc4c(-c5ccccc5)c(CO)c(C(=O)[O-])cc4c3)c2)CCOCC1.[Na+]` came in with an inhibition in vivo at 0.3 mg/kg in the data set on Monkey of 95%. Further, the ED50 in the data set listed under Rattus norvegicus [1] stood at 0.6 mg/kg.

As usually defined, the IC50 is the point on the concentration scale where inhibition reaches its midpoint. Regarding `COC1(c2cccc(OCc3ccc4c(-c5ccccc5)c5c(cc4c3)C(=O)OC5)c2)CCOCC1`, the IC50 turned out to be 0.02 µM in data set [2], 0.0009 µM in the data set listed under Homo sapiens [3] and 0.05 µM in the data set listed under Homo sapiens [4].

Consider `CCC(OC)(c1cccc(COc2ccc3ccccc3c2)c1)c1nccs1` (configuration not stated), for which the IC50 is 0.011 µM in the data set filed under Homo sapiens [3] and more than 3 µM in the data set filed under Homo sapiens [4].

With `CC(C)(C)Sc1c(CC(C)(C)C(=O)O)n(Cc2ccc(Cl)cc2)c2ccc(OCc3ccc4ccccc4n3)cc12` [QUIFLAPON], in data set [2], the midpoint of inhibition, the IC50, lay at 5 µM. The ED50 in the data set listed under Rattus norvegicus [5] is 0.5 mg/kg.

In the case of `COC1(c2cccc(OCc3ccc4ccccc4c3)c2)CCOCC1`, the IC50 in data set [2] amounted to 0.01 µM; in the data set filed under Homo sapiens [3] it was 0.0012 µM; in the data set listed under Homo sapiens [4], 0.06 µM.

As usually defined, the Cmax is the maximum level reached in the sampled fluid or tissue. Turning to `COC1(c2cccc(COc3ccc4c(-c5ccccc5)c5c(cc4c3)C(=O)OC5)c2)CCOCC1`, the highest concentration (Cmax) in data set [6] was 4 µM. Besides, the IC50 in the data set filed under Homo sapiens [3] was found to be 0.0015 µM; in the data set listed under Homo sapiens [4], 0.05 µM.

As for `CCC(OC)(c1cccc(OCc2ccc3ccccc3c2)c1)c1nccs1` (configuration not stated) [ZM-211965], the values for the half-maximal inhibitory concentration (IC50) in the data set filed under Homo sapiens [3] and in the data set filed under Homo sapiens [4] were 0.0044 µM and 0.7 µM, respectively.

For the molecule `COC1(c2cccc(COc3ccc4ccccc4c3)c2)CCOCC1`, the IC50 in data set [2] turned out to be 1 µM; in the data set listed under Homo sapiens [3], 0.055 µM; in the data set filed under Homo sapiens [4], 1.5 µM.

`CCC(OC)(c1cccc(OCc2ccc3c(-c4ccccc4)c4c(cc3c2)C(=O)OC4)c1)c1nccs1` (configuration not stated): the values for the half-maximal inhibitory concentration (IC50) (in data set [2]; in the data set filed under Homo sapiens [3]; in the data set listed under Homo sapiens [4]) were 0.05 µM, 0.0022 µM and 0.7 µM, respectively.

In the data set listed under Homo sapiens [4], `CC(c1cc2ccccc2s1)N(O)C(N)=O` (configuration not stated) [ZILEUTON] had an IC50 of 2 µM.

Take `CCC(OC)(c1cccc(COc2ccc3c(-c4ccccc4)c4c(cc3c2)C(=O)OC4)c1)c1nccs1` (configuration not stated): the IC50 in data set [2] turned out to be 0.16 µM; in the data set listed under Homo sapiens [3] it was 0.0048 µM; in the data set filed under Homo sapiens [4] it was 1.4 µM.
